{"source": "paper PMC2077835", "about": "(Drug metabolism and disposition: the biological fate of …, 2006)", "key": {"CYP2J2 [1]": {"test_system": "CYP2J2", "details": "ref Hashizume et al. (2002); cited from earlier work"}, "[2]": {"details": "HLMs, ref Zimmerlin and Patten (2000), cited from earlier work"}, "[3]": {"test_system": "M1 formation by human liver microsomes", "experiment": "Chemical inhibition of M1 formation by HLMs", "type": "biochemical"}, "recombinant CYP4F3B": {"target": "T1, recombinant CYP4F3B (Homo sapiens, UniProt Q08477)", "T1 sequence (Q08477 1-520 isoform Q08477-2)": "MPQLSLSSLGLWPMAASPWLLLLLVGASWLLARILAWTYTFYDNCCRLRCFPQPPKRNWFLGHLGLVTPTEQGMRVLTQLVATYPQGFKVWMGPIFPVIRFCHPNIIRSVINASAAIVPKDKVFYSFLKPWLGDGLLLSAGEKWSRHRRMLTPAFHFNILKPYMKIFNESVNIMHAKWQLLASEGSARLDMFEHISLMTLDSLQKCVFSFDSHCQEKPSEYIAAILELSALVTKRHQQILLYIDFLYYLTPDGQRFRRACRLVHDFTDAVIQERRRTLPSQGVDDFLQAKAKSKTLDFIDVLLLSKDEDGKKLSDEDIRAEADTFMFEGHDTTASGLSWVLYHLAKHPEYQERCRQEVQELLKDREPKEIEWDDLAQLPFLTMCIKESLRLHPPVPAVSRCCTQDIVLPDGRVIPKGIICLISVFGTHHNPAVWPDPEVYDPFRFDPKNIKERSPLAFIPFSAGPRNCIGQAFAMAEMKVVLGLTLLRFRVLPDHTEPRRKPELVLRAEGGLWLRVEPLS", "experiment": "Chemical inhibition of M1 formation by recombinant CYP4F3B", "type": "biochemical"}, "CYP2J2 [4]": {"target": "T2, CYP2J2 (Homo sapiens, UniProt P51589)", "T2 sequence (P51589 1-502)": "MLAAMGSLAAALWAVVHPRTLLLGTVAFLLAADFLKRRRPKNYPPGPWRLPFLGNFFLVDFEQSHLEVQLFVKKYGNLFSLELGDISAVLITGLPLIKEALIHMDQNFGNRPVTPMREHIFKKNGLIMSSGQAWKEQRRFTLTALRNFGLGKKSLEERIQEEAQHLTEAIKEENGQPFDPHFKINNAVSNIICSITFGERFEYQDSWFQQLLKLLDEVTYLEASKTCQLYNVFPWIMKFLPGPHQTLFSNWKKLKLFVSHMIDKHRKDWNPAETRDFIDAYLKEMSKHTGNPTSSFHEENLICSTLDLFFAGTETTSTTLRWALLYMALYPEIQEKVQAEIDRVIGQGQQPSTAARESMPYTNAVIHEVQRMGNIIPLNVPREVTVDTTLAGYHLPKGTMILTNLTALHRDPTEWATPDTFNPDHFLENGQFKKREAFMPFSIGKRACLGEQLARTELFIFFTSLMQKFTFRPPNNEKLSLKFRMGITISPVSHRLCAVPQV", "experiment": "Chemical inhibition of M1 formation by recombinant CYP2J2", "type": "biochemical"}, "recombinant CYP4F2": {"target": "T3, recombinant CYP4F2 (Homo sapiens, UniProt P78329)", "T3 sequence (P78329 5-520)": "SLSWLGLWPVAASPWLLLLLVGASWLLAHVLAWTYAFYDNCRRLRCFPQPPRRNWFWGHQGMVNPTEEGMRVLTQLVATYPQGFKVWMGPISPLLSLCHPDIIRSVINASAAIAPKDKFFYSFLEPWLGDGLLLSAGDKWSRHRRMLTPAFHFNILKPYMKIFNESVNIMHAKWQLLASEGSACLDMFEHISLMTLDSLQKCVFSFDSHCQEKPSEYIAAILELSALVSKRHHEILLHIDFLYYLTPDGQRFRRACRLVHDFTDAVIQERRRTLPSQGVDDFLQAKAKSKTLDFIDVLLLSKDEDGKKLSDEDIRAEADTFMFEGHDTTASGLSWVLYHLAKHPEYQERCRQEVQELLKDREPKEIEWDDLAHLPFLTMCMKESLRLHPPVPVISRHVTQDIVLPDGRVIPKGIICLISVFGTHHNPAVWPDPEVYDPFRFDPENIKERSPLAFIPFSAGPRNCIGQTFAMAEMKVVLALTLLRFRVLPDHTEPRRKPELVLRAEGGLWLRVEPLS", "experiment": "Chemical inhibition of M1 formation by recombinant CYP4F2", "type": "biochemical"}, "[5]": {"experiment": "Incubation of DB289 with pooled human liver microsomes", "type": "in vitro ADME", "details": "15 μM DB289, 0.2 mg/ml HLMs, 0-120 min", "in_short": "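Pooled liver microsomes (50 donors, mixed gender) at 0.2 mg/ml with 15 μM substrate in a 1 ml mix, equilibrated 5 min at 37°C, then started with NADPH. Aliquots taken at 0, 5, 15, 30 and 120 min into ice-cold acetonitrile. LC/UV at 359 nm against an external 0.1–15 μM calibration; metabolites identified by retention time versus synthetic standards. Single determination; controls lacked NADPH, protein or substrate.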"}, "[6]": {"details": "read-out: inhibition of M1 formation"}, "[7]": {"details": "100 μM inhibitor, 10 pmol/ml P450, 3 μM DB289"}, "[8]": {"details": "0.2 μM and 1 μM, 10 pmol/ml P450, 3 μM DB289"}}}
{"smiles": "CC(C)(C)c1ccc(C(=O)CCCN2CCC(OC(c3ccccc3)c3ccccc3)CC2)cc1", "note": "[ebastine]", "values": [{"measurement": "Km", "setting": "CYP2J2 [1]", "value": 1.3, "unit": "µM"}]}
{"smiles": "CCCCCCCCc1ccc(CCC(N)(CO)CO)cc1", "note": "[FTY720, 2-amino-2-[2-(4-octylphenyl)ethyl]-1,3-propanediol]", "values": [{"measurement": "Vmax of ω-hydroxylation", "setting": "[2]", "value": 1850, "unit": "pmol/min/mg protein"}, {"measurement": "Km", "setting": "[2]; read-out: apparent Km of ω-hydroxylation", "value": 180, "unit": "µM"}]}
{"smiles": "CC(=O)N1CCN(c2ccc(OCC3COC(Cn4ccnc4)(c4ccc(Cl)cc4Cl)O3)cc2)CC1", "note": "(stereo not shown) [ketoconazole]", "values": [{"measurement": "inhibition of M1 formation", "setting": "[3]; 3 μM inhibitor, 0.2 mg/ml HLM, 3 μM DB289, 5 min, Fig. 4", "value": 61, "unit": "%"}, {"measurement": "inhibition of M1 formation", "setting": "[3]; 3 μM inhibitor, 0.2 mg/ml pooled HLMs (different lot), 3 μM DB289, 5 min, Fig. 8", "value": "~43", "unit": "%"}, {"measurement": "inhibition of M1 formation", "setting": "recombinant CYP4F3B; 3 μM inhibitor, 10 pmol/ml P450, 3 μM DB289, 15 min", "value": "no effect"}, {"measurement": "inhibition at 5 min, 3 μM", "setting": "CYP2J2 [4]; human, recombinant CYP2J2, pH 7.4, probe DB289 (3 μM), conversion to M1", "value": 93, "unit": "%"}, {"measurement": "inhibition at 3 µM", "setting": "recombinant CYP4F2; [6]", "value": 87, "unit": "%"}]}
{"smiles": "CCCCC/C=C\\C/C=C\\C/C=C\\C/C=C\\CCCC(=O)O", "note": "[arachidonic acid]", "values": [{"measurement": "inhibition of M1 formation", "setting": "[3]; 500 μM inhibitor, 0.2 mg/ml HLM, 3 μM DB289", "value": 60, "unit": "%"}, {"measurement": "inhibition of M1 formation", "setting": "[3]; inhibitor up to 100 μM, 0.2 mg/ml HLM, 3 μM DB289", "value": "no effect"}, {"measurement": "inhibition of M1 formation", "setting": "recombinant CYP4F3B; [7]", "value": "potently inhibited"}, {"measurement": "inhibition of M1 formation", "setting": "recombinant CYP4F2; [7]", "value": "potently inhibited"}]}
{"smiles": "CO[C@H]1C[C@H](O[C@H]2[C@H](C)[C@@H](O[C@@H]3O[C@H](C)C[C@H](N(C)C)[C@H]3OC(C)=O)[C@@H](C)C[C@@]3(CO3)C(=O)[C@H](C)[C@@H](OC(C)=O)[C@@H](C)[C@@H](C)OC(=O)[C@@H]2C)O[C@@H](C)[C@@H]1OC(C)=O", "note": "[troleandomycin]", "values": [{"measurement": "inhibition of M1 formation", "setting": "[3]; 50 or 100 μM inhibitor, 0.2 mg/ml HLM, 3 μM DB289", "value": "did not inhibit"}]}
{"smiles": "O=c1cc(-c2ccccc2)oc2c1ccc1ccccc12", "note": "[α-naphthoflavone]", "values": [{"measurement": "inhibition of M1 formation", "setting": "[3]; 1 μM inhibitor, 0.2 mg/ml HLM, 3 μM DB289, 5 min", "value": "negligible inhibition"}]}
{"smiles": "Nn1nnc2ccccc21", "note": "[ABT, 1-aminobenzotriazole]", "values": [{"measurement": "inhibition of M1 formation relative to control", "setting": "[3]; 100 μM inhibitor, 15 min preincubation, 0.2 mg/ml HLM, 3 μM DB289, 5 min", "value": 86, "unit": "%"}]}
{"smiles": "N=C(N)c1ccc(-c2ccc(-c3ccc(C(=N)N)cc3)o2)cc1", "note": "[DB75, 2,5-bis(4-amidinophenyl) furan]", "values": [{"measurement": "concentration of metabolite formed from DB289", "setting": "[5]", "value": "below the lower level of quantification"}]}
{"smiles": "CCCCc1ccc(N=CNO)c(C)c1", "note": "[HET0016, N-hydroxy-N′-(4-n-butyl-2-methylphenyl)formamidine]", "values": [{"measurement": "inhibition of M1 formation", "setting": "[3]; 0.1 μM inhibitor, 0.2 mg/ml HLM, 3 μM DB289", "value": 78, "unit": "%"}, {"measurement": "inhibition of M1 formation", "setting": "[3]; 0.5 μM inhibitor, 0.2 mg/ml HLM, 3 μM DB289", "value": 95, "unit": "%"}, {"measurement": "inhibition at 0.02 µM", "setting": "recombinant CYP4F3B; [6]", "value": 79, "unit": "%"}, {"measurement": "inhibition at 0.02 µM", "setting": "recombinant CYP4F2; [6]", "value": 82, "unit": "%"}]}
{"smiles": "C#CCCCCCCCCCCCCCCCC(=O)O", "note": "[17-ODYA, 17-Octadecynoic acid]", "values": [{"measurement": "inhibition of M1 formation", "setting": "[3]; 1 μM inhibitor, 15 min preincubation, 0.2 mg/ml HLM, 3 μM DB289", "value": 39, "unit": "%"}, {"measurement": "inhibition of M1 formation", "setting": "[3]; 10 μM inhibitor, 15 min preincubation, 0.2 mg/ml HLM, 3 μM DB289", "value": 84, "unit": "%"}, {"measurement": "activation of M1 formation at low concentrations", "setting": "recombinant CYP4F3B; [8]", "value": "appeared to activate"}, {"measurement": "activation of M1 formation at low concentrations", "setting": "CYP2J2 [4]; [8]", "value": "activation was not observed"}, {"measurement": "activation of M1 formation at low concentrations", "setting": "recombinant CYP4F2; [8]", "value": "activation was not observed"}]}
